From ChEMBL document CHEMBL1165950, “Design and synthesis of new potent anticancer pyrazoles with high FLT3 kinase inhibitory selectivity” (Bioorg Med Chem, 2010)

Columns and labels:
Type in all cases: functional
[1] = system: COLO 205; assay: Cytotoxicity against human COLO205 cells assessed as cell growth at 100 nM after 48 hrs by sulforhodamine B assay; conditions: COLO 205, 48 h, read-out: Activity
[2] = system: T47D; assay: Cytotoxicity against human T47D cells assessed as cell growth at 10 uM after 48 hrs by sulforhodamine B assay; conditions: read-out: Activity
[3] = system: OVCAR-3; assay: Cytotoxicity against human OVCAR-3 cells assessed as cell growth at 100 nM after 48 hrs by sulforhodamine B assay; conditions: OVCAR-3, 48 h, read-out: Activity
[4] = system: NCI/ADR-RES; assay: Cytotoxicity against human NCI/ADR-RES cells assessed as cell growth at 100 nM after 48 hrs by sulforhodamine B assay; conditions: read-out: Activity
[5] = system: BT-549; assay: Cytotoxicity against human BT549 cells assessed as cell growth at 0.001 uM after 48 hrs by sulforhodamine B assay; conditions: BT-549, 48 h, read-out: Activity
In short: (§1)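 NCI-60 five-dose screen. Cells were grown in RPMI 1640 with 5% FBS and 2 mM L-glutamine, plated at 5000–40,000 cells/well and preincubated for 24 h. Time-zero plates were TCA-fixed. DMSO-solubilized drug was added at five concentrations (10-fold or ½-log serial dilutions) for 48 h at 37 °C, 5% CO2. Cells were TCA-fixed, stained with 0.4% SRB and read at 515 nm. Percent growth used time-zero, control and test absorbances.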

[6] = system: T47D; assay: Cytotoxicity against human T47D cells assessed as cell growth at 0.001 uM after 48 hrs by sulforhodamine B assay; conditions: read-out: Activity
[7] = system: PC-3; assay: Cytotoxicity against human PC3 cells assessed as cell growth at 100 nM after 48 hrs by sulforhodamine B assay; conditions: PC-3, 48 h, read-out: Activity
[8] = system: MDA-MB-468; assay: Cytotoxicity against human MDA-MB-468 cells assessed as cell growth at 100 nM after 48 hrs by sulforhodamine B assay; conditions: MDA-MB-468, 48 h, read-out: Activity
[9] = system: DU-145; assay: Cytotoxicity against human DU145 cells assessed as cell growth at 10 uM; conditions: read-out: Activity
In short: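 Single-dose NCI-60 screen at 10 µM. Cells were grown in RPMI 1640 with 5% FBS and 2 mM L-glutamine, then treated for 48 h at 37 °C. Protein was measured by SRB staining with absorbance at 515 nm. Percentage growth was recorded, and inhibition percentage was calculated as 100 minus growth percentage.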

[10] = system: HL-60(TB); assay: Cytotoxicity against human HL-60(TB) cells assessed as cell growth at 0.001 uM after 48 hrs by sulforhodamine B assay; conditions: HL-60, 48 h, read-out: Activity
In short: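 NCI 60-cell panel. Cells are grown in RPMI 1640 with 5% FBS and 2 mM L-glutamine, seeded at 5000–40,000 cells/well according to doubling time, and preincubated 24 h. Time-zero plates are TCA-fixed. Compound from DMSO stock is given at five 10-fold or 1/2-log concentrations for 48 h at 37 °C, 5% CO2. Suspension cells are fixed with 80% TCA (final 16%) and SRB-stained, with absorbance at 515 nm. Percent growth is derived from Tz, control and test readings.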

[11] = system: M14; assay: Cytotoxicity against human M14 cells assessed as cell growth at 1 uM after 48 hrs by sulforhodamine B assay; conditions: M14, 48 h, read-out: Activity
[12] = system: HCT-15; assay: Cytotoxicity against human HCT15 cells assessed as cell growth at 0.01 uM after 48 hrs by sulforhodamine B assay; conditions: HCT-15, 48 h, read-out: Activity
[13] = system: IGROV-1; assay: Cytotoxicity against human IGROV1 cells assessed as cell growth at 0.01 uM after 48 hrs by sulforhodamine B assay; conditions: IGROV-1, 48 h, read-out: Activity
[14] = system: A498; assay: Cytotoxicity against human A498 cells assessed as cell growth at 0.01 uM after 48 hrs by sulforhodamine B assay; conditions: A498, 48 h, read-out: Activity; in short: as §1
[15] = system: CAKI-1; assay: Cytotoxicity against human Caki1 cells assessed as cell growth at 0.01 uM after 48 hrs by sulforhodamine B assay; conditions: CAKI-1, 48 h, read-out: Activity
[16] = system: NCI-H23; assay: Cytotoxicity against human NCI-H23 cells assessed as cell growth at 0.001 uM after 48 hrs by sulforhodamine B assay; conditions: NCI-H23, 48 h, read-out: Activity
[17] = system: NCI-H522; assay: Cytotoxicity against human NCI-H522 cells assessed as cell growth at 0.001 uM after 48 hrs by sulforhodamine B assay; conditions: NCI-H522, 48 h, read-out: Activity
[18] = system: TK-10; assay: Cytotoxicity against human TK10 cells assessed as cell growth at 0.001 uM after 48 hrs by sulforhodamine B assay; conditions: TK-10, 48 h, read-out: Activity
[19] = system: HOP-62; assay: Growth inhibition of human HOP62 cells after 48 hrs by sulforhodamine B assay; conditions: HOP-62, 48 h
In short: (§2)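 NCI 60-cell screen, five-dose mode. Cells grown in RPMI 1640 with 5% FBS and 2 mM L-glutamine and plated at 5000-40,000 cells/well according to doubling time. After 24 h preincubation, a Tz plate was TCA-fixed. Five concentrations (10-fold or 1/2 log dilutions) were applied for 48 h at 37 °C. SRB staining read at 515 nm. IC50 taken from [(Ti-Tz)/(C-Tz)]×100 = 50.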

[20] = system: LOX IMVI; assay: Growth inhibition of human LOXIMVI cells after 48 hrs by sulforhodamine B assay; in short: as §2
[21] = system: OVCAR-3; assay: Growth inhibition of human OVCAR-3 cells after 48 hrs by sulforhodamine B assay; conditions: OVCAR-3, 48 h; in short: as §2
[22] = system: SK-OV-3; assay: Growth inhibition of human SKOV3 cells after 48 hrs by sulforhodamine B assay; conditions: SK-OV-3, 48 h; in short: as §2
[23] = Cytotoxicity against human RPMI8266 cells assessed as cell growth at 100 nM after 48 hrs by sulforhodamine B assay; conditions: read-out: Activity
[24] = system: NCI-H23; assay: Cytotoxicity against human NCI-H23 cells assessed as cell growth at 100 nM after 48 hrs by sulforhodamine B assay; conditions: NCI-H23, 48 h, read-out: Activity
[25] = system: SK-OV-3; assay: Cytotoxicity against human SKOV3 cells assessed as cell growth at 1 uM after 48 hrs by sulforhodamine B assay; conditions: SK-OV-3, 48 h, read-out: Activity
[26] = system: 786-0; assay: Cytotoxicity against human 786-0 cells assessed as cell growth at 1 uM after 48 hrs by sulforhodamine B assay; conditions: 786-0, 48 h, read-out: Activity; in short: as §1
[27] = system: TK-10; assay: Cytotoxicity against human TK10 cells assessed as cell growth at 1 uM after 48 hrs by sulforhodamine B assay; conditions: TK-10, 48 h, read-out: Activity
[28] = system: CAKI-1; assay: Cytotoxicity against human Caki1 cells assessed as cell growth at 10 uM after 48 hrs by sulforhodamine B assay; conditions: CAKI-1, 48 h, read-out: Activity
[29] = system: BT-549; assay: Cytotoxicity against human BT549 cells assessed as cell growth at 10 uM after 48 hrs by sulforhodamine B assay; conditions: BT-549, 48 h, read-out: Activity; in short: as §1
[30] = read-out: LC50 (the source's name)

For Cc1cc(O)cc(-c2nn(CC#N)cc2-c2ccnc(-c3ccc(Oc4ccccc4)cc3)c2)c1, the growth at 0.1 µM [1] was 99%, the growth at 10 µM [2] was -67% and the growth at 0.1 µM [3] was 93%. It also gave a growth at 0.1 µM [4] of 95%, a growth at 0.001 µM [5] of 96% and a growth at 0.001 µM [6] of 95%. For the same molecule, the growth at 0.1 µM [7] was 81%, the growth at 0.1 µM [8] was 88% and the growth at 10 µM [9] was 76.7%. It also gave a growth at 0.001 µM [10] of 96%, a growth at 1 µM [11] of -96% and a growth at 0.01 µM [12] of 96%. For the same molecule, the growth at 0.01 µM [13] was 83%, the growth at 0.01 µM [14] was 78% and the growth at 0.01 µM [15] was 90%. It also gave a growth at 0.001 µM [16] of 91%, a growth at 0.001 µM [17] of 83% and a growth at 0.001 µM [18] of 91%. It also gave a GI50 [19] of 1.17 µM, an LC50 (50% lethal concentration) [19] of 52.3 µM and a TGI [19] of 24.7 µM. It also gave a GI50 [20] of 1.87 µM, a TGI [20] of 3.39 µM and a CC50 [20, 30] of 6.13 µM. It also gave a GI50 [21] of 1.88 µM, a TGI [21] of 3.95 µM and a CC50 [21, 30] of 8.29 µM. The GI50 [22] was 1.2 µM, the TGI [22] was 24.4 µM and the CC50 [22, 30] was 49.6 µM. It also gave a growth at 0.1 µM [23] of 88%, a growth at 0.1 µM [24] of 96% and a growth at 1 µM [25] of 63%. The growth at 1 µM [26] was -34%, the growth at 1 µM [27] was 19% and the growth at 10 µM [28] was -67%. The growth at 10 µM [29] was -81%.
